For data set [1], the system named is Blood. The data set is described as follows: Retention time in Sprague-Dawley rat whole blood treated with 50 uM Bis(4-fluorobenzyl)trisulfide after 15 mins by HPLC analysis. The format is ADME, tissue-based. The settings on record: 0.25 h.
In data set [2] the test system is Blood. The data set is described as follows: Drug level in Sprague-Dawley rat whole blood treated with BFBTS at 50 uM after 15 mins by HPLC analysis. The settings on record: 0.25 h. The format is ADME, tissue-based.
The subject of data set [3] is Blood. The data set is described as follows: Drug level in Sprague-Dawley rat whole blood treated with BFBTS at 50 uM by GC/MS analysis. It is filed as ADME, tissue-based.
A short description of data set [4]: Drug level in phosphate buffered saline treated with BFBTS at 5 uM by HPLC analysis in presence of GSH. It is filed as physicochemical. As to conditions: buffer; call rule not given here.
The nature of data set [5]: Drug metabolism in phosphate buffered saline treated with BFBTS at 5 uM by HPLC analysis in presence of cysteine. The settings on record: buffer. The format is physicochemical.
Data set [6] is described as follows: Drug metabolism in phosphate buffered saline treated with BFBTS at 5 uM by HPLC analysis in presence of N-acetyl cysteine. It is filed as physicochemical. The settings on record: buffer.
Data set [7] in a line: Drug metabolism in phosphate buffered saline treated with BFBTS at 5 uM by HPLC analysis in presence of coenzyme A. The format is physicochemical. As to conditions: buffer.
Data set [8] is described as follows: Drug metabolism in Sprague-Dawley rat RBC assessed as BFBDS metabolite formation by HPLC analysis. It is filed as ADME, cell-based. As to conditions: erythrocyte. The gist of the method: (§1)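 BFBTS (final 50 μM) incubated at 37°C with rat RBCs diluted with an equal volume of PBS, for 5, 10, 15, 30, 45 and 60 min. For M2 (p-FBM) and M3 (p-FBA), two volumes of acetonitrile added before HPLC. BFBTS and M1 were extracted by a cited method.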

Data set [9] is described as follows: Drug metabolism in Sprague-Dawley rat RBC assessed as p-FBA metabolite formation by HPLC analysis. The settings on record: erythrocyte. The format is ADME, cell-based. The gist of the method:
as §1

The nature of data set [10]: Drug metabolism in Sprague-Dawley rat RBC assessed as BFBTS formation by HPLC analysis. The format is ADME, cell-based. As to conditions: erythrocyte. The gist of the method:
as §1

Data set [11] in a line: Drug level in Sprague-Dawley rat RBC treated with BFBTS by HPLC analysis. The format is ADME, cell-based. As to conditions: erythrocyte. The gist of the method: (§2)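 Male Sprague-Dawley rat RBCs (200–220 g rats), washed three times with PBS pH 7.4 and resuspended in PBS, incubated separately with each metabolite. Metabolites confirmed against authentic standards.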
Data set [12] in a line: Drug level in Sprague-Dawley rat RBC treated with BFBDS by HPLC analysis. The format is ADME, cell-based. As to conditions: erythrocyte. The gist of the method:
as §2

A short description of data set [13]: Drug level in Sprague-Dawley rat RBC treated with p-FBA by HPLC analysis. It is filed as ADME, cell-based. The settings on record: erythrocyte.
Data set [14] concerns Blood. The data set can be described thus: Drug level in Sprague-Dawley rat whole blood treated with BFBTS by HPLC analysis. It is filed as ADME, tissue-based.
Data set [15] deals with Blood. The data set can be described thus: Drug metabolism in Sprague-Dawley rat whole blood assessed as BFBDS metabolite formation at 50 uM by GC/MS analysis. It is filed as ADME, tissue-based.
Data set [16] relates to Blood. The data set is described as follows: Drug metabolism in Sprague-Dawley rat whole blood assessed as p-FBM metabolite formation at 50 uM by GC/MS analysis. It is filed as ADME, tissue-based.
A short description of data set [17]: Drug metabolism in phosphate buffered saline assessed as p-FBM metabolite formation at 5 uM by HPLC analysis in presence of GSH. As to conditions: buffer. The format is physicochemical.
The nature of data set [18]: Drug metabolism in phosphate buffered saline assessed as p-FBM metabolite formation at 5 uM by HPLC analysis in presence of cysteine. It is filed as physicochemical. The settings on record: buffer.
Data set [19] in a line: Drug metabolism in phosphate buffered saline assessed as p-FBM metabolite formation at 5 uM by HPLC analysis in presence of coenzyme A. As to conditions: buffer. It is filed as physicochemical.
A short description of data set [20]: Stability of compound in phosphate buffered saline at 5 uM after 30 mins by HPLC analysis in presence of GSH. The settings on record: buffer, 0.5 h. It is filed as physicochemical.
A short description of data set [21]: Stability of compound in phosphate buffered saline at 5 uM after 30 mins by HPLC analysis in presence of cysteine. It is filed as physicochemical. As to conditions: buffer, 0.5 h.
Data set [22] in a line: Stability of compound in phosphate buffered saline at 5 uM after 30 mins by HPLC analysis in presence of N-acetyl cysteine. The format is physicochemical. As to conditions: buffer, 0.5 h.
Data set [23] is described as follows: Stability of compound in phosphate buffered saline at 5 uM after 30 mins by HPLC analysis in presence of coenzyme A. The format is physicochemical. As to conditions: buffer, 0.5 h.
The nature of data set [24]: Stability in Sprague-Dawley rat RBC at 5 uM incubated for 1 hr after 5 mM thiol residue blocking agent iodoacetamide challenge by HPLC analysis. The format is ADME, cell-based. The settings on record: erythrocyte.
The nature of data set [25]: Drug metabolism in Sprague-Dawley rat RBC assessed as p-FBM metabolite formation by HPLC analysis. It is filed as ADME, cell-based. The settings on record: erythrocyte. The gist of the method: as §1
Data set [26] in a line: Drug level in Sprague-Dawley rat RBC treated with p-FBM by HPLC analysis. It is filed as ADME, cell-based. As to conditions: erythrocyte. The gist of the method:
as §2

Data set [27] has as its system Blood. The data set can be described thus: Drug metabolism in Sprague-Dawley rat whole blood assessed as BFBDS metabolite formation by HPLC analysis. It is filed as ADME, tissue-based.
Data set [28] deals with Blood. The data set is described as follows: Drug metabolism in Sprague-Dawley rat whole blood assessed as p-FBM metabolite formation by HPLC analysis. The format is ADME, tissue-based.
The subject of data set [29] is Blood. The data set is described as follows: Drug metabolism in Sprague-Dawley rat whole blood assessed as p-FBA metabolite formation by HPLC analysis. It is filed as ADME, tissue-based.
Data set [30] relates to Blood. The data set can be described thus: Drug metabolism in Sprague-Dawley rat whole blood assessed as p-FBA metabolite formation at 50 uM by UPLC-MS/MS analysis. It is filed as ADME, tissue-based. The gist of the method: (§3)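 p-FBA in rat whole blood incubated with BFBTS, measured by UPLC-MS. 0.1% formic acid/acetonitrile gradient at 0.2 ml/min, column 25°C. Capillary 3.30 kV, cone 31 V, source 150°C, desolvation 350°C.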

Data set [31] in a line: Drug recovery in Sprague-Dawley rat whole blood at 64 uM after 2 hrs by HPLC analysis. The format is ADME, tissue-based. The settings on record: read-out: Drug recovery. The gist of the method:
(§4)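 Recovery test: BFBTS 64 μM incubated for 2 h with rat whole blood, plasma (3,000 g, 10 min) or PBS-washed RBCs. Liquid-liquid extraction, then HPLC; recovery compared across the three matrices.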

Data set [32] is described as follows: Drug recovery in Sprague-Dawley rat plasma at 64 uM after 2 hrs by HPLC analysis. It is filed as ADME, cell-free. The settings on record: read-out: Drug recovery. The gist of the method:
as §4

Data set [33] is described as follows: Drug recovery in Sprague-Dawley rat RBC at 64 uM after 2 hrs by HPLC analysis. It is filed as ADME, cell-based. As to conditions: erythrocyte. The gist of the method:
as §4

A short description of data set [34]: Drug metabolism in Sprague-Dawley rat RBC assessed as rapid p-FBM metabolite formation at 50 uM by HPLC analysis. It is filed as ADME, cell-based. As to conditions: erythrocyte. The gist of the method:
as §1

A short description of data set [35]: Drug metabolism in Sprague-Dawley rat RBC assessed as p-FBA metabolite formation at slow rate at 50 uM by HPLC analysis. As to conditions: erythrocyte. It is filed as ADME, cell-based. The gist of the method: as §1
Data set [36] can be described thus: Half life in Sprague-Dawley rat diluted RBC at 25 uM by HPLC analysis. The format is ADME, cell-based, Erythrocyte. As to conditions: diluted red blood cells (RBC). The gist of the method: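 BFBTS incubated with diluted rat RBCs (10^8/ml) for 1.5, 3, 5, 10 and 15 min. After extraction, BFBTS measured by HPLC. Half-life from nonlinear regression of concentration-time data; n = 3, means with SD.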

Data set [37] is described as follows: Half life in Sprague-Dawley rat diluted RBC at 1 uM by HPLC analysis. The format is ADME, cell-based, Erythrocyte. The settings on record: diluted red blood cells (RBC).
A short description of data set [38]: Drug metabolism in phosphate buffered saline assessed as BFBDS metabolite formation at 5 uM by HPLC analysis in presence of GSH. The format is physicochemical. As to conditions: buffer.
Data set [39] is described as follows: Drug metabolism in phosphate buffered saline assessed as BFBDS metabolite formation at 5 uM by HPLC analysis in presence of cysteine. As to conditions: buffer. The format is physicochemical.
Data set [40] is described as follows: Drug metabolism in phosphate buffered saline assessed as BFBDS metabolite formation at 5 uM by HPLC analysis in presence of N-acetyl cysteine. As to conditions: buffer. The format is physicochemical.
Data set [41] has as its system Blood. The data set can be described thus: Drug level in Sprague-Dawley rat whole blood treated with BFBTS at 50 uM by UPLC-MS/MS analysis. It is filed as ADME, tissue-based. The gist of the method:
as §3

The nature of data set [42]: Drug level in phosphate buffered saline treated with BFBTS at 5 uM at pH 7.4 after 30 mins by LC-MS analysis in presence of GSH. The format is physicochemical. The settings on record: buffer, pH 7.4, 0.5 h. The gist of the method: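 BFBTS 5 μM incubated with GSH 0.5 mM in PBS pH 7.4 for 30 min. Two volumes of acetonitrile added, then HPLC and LC-MS to identify reaction products.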

Consider `Fc1ccc(CS)cc1`, for which the Retention_time in the data set on Blood [1] is given as 24.66 min. The Drug metabolism entry (in the data set on Blood [2]; with Blood [3]; in [4]; in data set [5]; in [6]; in data set [7]) was “metabolite_detected” each time. Also, the Drug metabolism entry is on record as “metabolite_detected” in data set [8]; “metabolite_detected” in data set [9]; “metabolite_not_detected” in data set [10]; “metabolite_detected” in data set [11]; “metabolite_detected” in data set [12]; “metabolite_not_detected” in data set [13]. In addition, the Drug metabolism result in the data set on Blood [14] is reported as “metabolite_detected”.

Broadly, the half-life is how long it takes for the measured level to halve. Low values mean fast loss, high ones slow loss. For the compound `Fc1ccc(CSSSCc2ccc(F)cc2)cc1`, the Drug metabolism entry (with Blood [15]; in the data set on Blood [16]; in [17]; in data set [18]; in data set [19]; in [8]) was “metabolite_detected” throughout. The Drug metabolism entry in [25] is “metabolite_detected”; in data set [9], “metabolite_detected”; in [12], “metabolite_not_detected”; in data set [26], “metabolite_not_detected”; in [13], “metabolite_not_detected”; with Blood [27] it was “metabolite_detected”. In addition, the Drug metabolism entry (in the data set with Blood [28]; in the data set with Blood [29]; in the data set with Blood [30]; in data set [34]; in data set [35]; in data set [38]) was “metabolite_detected” throughout. In addition, the Drug metabolism result in data set [39] and in [40] was “metabolite_detected” throughout. Also, the Stability entry in data set [20] was “Unstable”; in [21] it was “Unstable”; in data set [22], “Unstable”; in data set [23], “Unstable”; in data set [24], “Stable”. The figures for the remaining at 2 h, 64 µM in data set [31] and in data set [32] were 2.54% and 13%, respectively. In [33], the Drug recovery entry was “Not Active”. The same compound came in with a half-life at 25 µM in data set [36] of 24 s. For the same compound, the half-life at 1 µM in data set [37] was under 30 s.

In the case of `O=C(O)c1ccc(F)cc1`, the Retention_time with Blood [1] was 8.15 min. Further, the Drug metabolism result is on record as “metabolite_detected” in the data set on Blood [2]; “metabolite_not_detected” in [8]; “metabolite_not_detected” in data set [25]; “metabolite_not_detected” in [10]; “metabolite_detected” in data set [11]; “metabolite_detected” in data set [12]. Besides, the Drug metabolism result (in [26]; in the data set on Blood [14]; with Blood [41]) was “metabolite_detected” each time.

In the data set with Blood [1], `Fc1ccc(CSSCc2ccc(F)cc2)cc1` came in with a Retention_time of 38.89 min. The Drug metabolism result (in the data set with Blood [2]; in the data set with Blood [3]; in data set [4]; in data set [5]; in [6]; in [7]) was “metabolite_detected” throughout. Moreover, the Drug metabolism result was “metabolite_detected” in data set [25]; “metabolite_detected” in data set [9]; “metabolite_not_detected” in data set [10]; “metabolite_detected” in [11]; “metabolite_detected” in [26]; “metabolite_not_detected” in data set [13]. Further, the Drug metabolism result in the data set with Blood [14] is recorded as “metabolite_detected”.

In the case of `N[C@@H](CCC(=O)N[C@@H](CSSCc1ccc(F)cc1)C(=O)NCC(=O)O)C(=O)O`, in data set [42], the Drug uptake entry is reported as “metabolite_detected”.

The values are drawn from ChEMBL document CHEMBL3526067, “Metabolism of bis(4-fluorobenzyl)trisulfide and its formation of hemoglobin adduct in rat erythrocytes” (Drug Metab Dispos, 2013).
